MT1-MMP txn act: MT1-MMP promoter reporter activation – cell-based, luciferase luminescence, primary screen. HT1080 MT1-MMP promoter luciferase reporter, overnight; stronger effect = higher value. activation factor at 10 µM. actives 0.16% (n = 86,000). AID 750, 2007;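 active = activation factor of at least 2 for MT1-MMP transcription at 10 µM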
HEK293 NFkB inh: inhibitors of PMA/ionomycin-induced NF-kB reporter, primary screen, antigen receptor NF-kB inhibitor project, cell-based, HEK-293 luciferase reporter, luminescence. HEK-293 NF-kB luciferase reporter. inhibition, % at 3 µM. actives 0.21% (n = 62,000). AID 465, 2006;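 active = inhibition above the mean of all tested compounds plus 3 SD, cut at about 40% in these data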;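 also: 0% = stimulated DMSO wells and 100% = 10 µM reference inhibitor 5653914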
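Signal: luciferase luminescence; Material: HEK-293 cells with stable firefly luciferase reporter driven by four HIV NF-kB elements; Probe or stimulus: PMA with ionomycin; Replication: tested once; Times: 1 h compound pretreatment, then 16 h stimulation at 37 °C, 5% CO2; Benchmarks: DMSO and 10 µM reference inhibitor; Evaluation: per-plate % inhibition versus controls.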
RORA act: activators of orphan receptor RORA, primary screen, cell-based, luminescence. actives 1.5% (n = 65,000). CHO-K1 Gal4-RORA LBD luciferase reporter; percent increase over mock-subtracted basal signal. AID 560, 2006. Nuclear receptor ROR-alpha (Homo sapiens), P35398. activation, % at 10 µM;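 active = activation above the mean of all tested compounds plus 3 SD, cut at about 49% in these data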;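 also: 0% = DMSO-treated RORA cells and 100% = added signal equal to DMSO minus mock-transfected cells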
Target sequence (P35398 whole entry, looked up, the tested form may be a part): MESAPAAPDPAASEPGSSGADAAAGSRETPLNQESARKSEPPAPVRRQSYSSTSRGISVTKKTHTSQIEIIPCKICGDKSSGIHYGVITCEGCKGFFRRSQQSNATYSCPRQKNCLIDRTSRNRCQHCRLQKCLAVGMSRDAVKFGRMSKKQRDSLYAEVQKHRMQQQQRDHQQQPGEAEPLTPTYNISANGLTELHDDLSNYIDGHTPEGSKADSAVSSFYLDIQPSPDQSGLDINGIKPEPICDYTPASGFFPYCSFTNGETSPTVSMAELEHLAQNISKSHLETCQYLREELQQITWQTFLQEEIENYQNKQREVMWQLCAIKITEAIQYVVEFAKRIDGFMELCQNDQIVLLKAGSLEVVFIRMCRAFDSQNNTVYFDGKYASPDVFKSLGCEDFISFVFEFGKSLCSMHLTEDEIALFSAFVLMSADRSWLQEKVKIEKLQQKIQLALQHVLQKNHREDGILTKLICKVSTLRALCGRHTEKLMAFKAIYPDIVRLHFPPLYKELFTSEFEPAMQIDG
Jurkat viability: cytotoxicity toward Jurkat T cells, primary screen, cytotoxicity control, cell-based, Jurkat E6.1, 60K MLSMR library. Jurkat E6.1 viability, ATP luminescence, 48 h. actives 1.2% (n = 56,000). AID 463, 2006. inhibition, % at 4 µM;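 active = inhibition above the mean inhibition of all tested compounds plus 3 SD, cut at about 28% in these data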
SF1 activator: activators of human SF-1, primary screen, cell-based, CHO-K1, Gal4-SF-1 LBD, luciferase luminescence. Steroidogenic factor 1 (Homo sapiens), Q13285. CHO-K1 Gal4-SF-1 LBD luciferase reporter; % increase over DMSO SF-1-specific signal. activation, % at 10 µM. actives 1.9% (n = 65,000);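 active = activation above the mean activation of all tested compounds plus 3 SD, cut at about 50% in these data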
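Material: CHO-K1 cells with Gal4–hSF-1 LBD chimera plus Gal4-driven luciferase / Input: 4,000 CHO-K1 cells per well / Incubation: compound exposure 20 h at 37 °C / Signal: luminescence read 15 min after SteadyLite luciferase reagent, after room-temperature equilibration / Read-out: percent activation versus DMSO / Benchmarks: DMSO negative control and −SF1 background wells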
An asterisk follows results filed as active; . = no result shown. The list is not random: actives were taken first. Their share in the collection is about 2.9%.

SMILES | MT1-MMP txn act | HEK293 NFkB inh | RORA act | Jurkat viability | SF1 activator
COc1cc(CC(NC(C)=O)C(=O)NC2CCN(c3nc(C)cc(C)c3C#N)CC2)cc(OC)c1 (stereo not drawn) | 1.1 | 56* | -75 | -2 | -71
Cc1ccc(S(=O)(=O)Nc2ccnc3ccccc23)cc1 | 1.2 | . | . | . | .
Cc1ccc(C2CCN(C(=O)Nc3ccccc3)C2)cc1 (stereo not drawn) | 1.5 | -20 | 92* | 1 | 58*
CCCn1cnc2c(cnn2-c2ccc(F)cc2)c1=O | 1.5 | 0 | 34 | -8 | 52*
CCCn1c(NC(=O)c2ccccc2)nc2ccccc21 | 1.3 | -8 | 22 | 22 | 12
COc1cccc(-c2nc(-c3ccccc3)no2)c1 | 0.8 | -38 | 14 | -5 | -9
CCCCNc1ncnc2c1cnn2-c1ccc(Cl)cc1 | 1.6 | -16 | 109* | 86* | 90*
O=C(Nc1cccc(-c2nnc(-c3ccccc3)o2)c1)c1ccc(Br)o1 | 1.2 | 13 | 11 | -2 | 67*
c1ccc(-c2noc(C34CC5CC(CC(C5)C3)C4)n2)nc1 | 1.4 | -9 | 42 | -3 | 86*
Cc1nc2c(cnn2-c2ccccc2Cl)c(=O)n1-c1ccc(C(C)C)cc1 | 1.1 | . | . | . | .
CC1(C)CC(=O)C(C=Nc2ccc3c(c2)OCO3)=C(O)C1 | 1.8 | 3 | 65* | -5 | 72*
Cc1c(C(=O)Nc2nnc(C(F)(F)F)s2)oc2ccccc12 | 1.3 | -6 | -13 | 1 | 41
CCOc1ccc(N(CC(=O)Nc2ccc(C)c(C)c2)S(=O)(=O)c2c(C)noc2C)cc1 | 1 | 20 | 44 | 16 | -7
Cc1ccc(C2/C(=C(\O)c3cnn(-c4ccccc4)c3C)C(=O)C(=O)N2CCN(C)C)o1 (stereo not drawn) | 1.8 | . | 9 | . | 53*
CCOC(=O)c1oc2ccccc2c1N | 1.6 | . | . | . | .
O=C(Cn1cnc2sc(-c3ccccc3)cc2c1=O)NCc1ccco1 | 1 | 7 | 36 | 42* | 38
COC(=O)c1ccc(C(NC(=O)OCc2ccccc2)/C(C)=C/[C@@H](C)C(=O)NCc2nc3ccccc3s2)cc1 (stereo partly drawn) | 1.1 | . | . | . | .
COc1ccc(N(CC(=O)Nc2cc(C)ccc2OC)S(=O)(=O)c2c(C)noc2C)cc1 | 1.2 | 6 | 24 | 20 | 54*
CCOC(=O)c1ccc(NC(=O)NC2CC3CCC(C2)N3Cc2nnnn2C(C)(C)C)cc1 (stereo not drawn) | 1.1 | 11 | 10 | -6 | 6
CCOC(=O)Cc1csc(NC(NC(=O)OCC)(C(=O)OCC)C(F)(F)F)n1 (stereo not drawn) | 1 | . | . | . | .
Oc1cc(NCc2cccnc2)ccc1-c1nc2ccccc2o1 | 1.7 | -24 | 61* | 1 | 38
Cc1cc(C)c(NC(=O)CSc2nc3c(c(=O)n2C)SC(C)C3)c(C)c1 (stereo not drawn) | 1.2 | 17 | -10 | 6 | -38
O=C(CSc1nncs1)NCc1ccc2c(c1)OCO2 | 1.3 | 18 | -5 | 0 | 11
O=C(Nc1ccc2nn(-c3ccccc3)nc2c1)c1cccs1 | 1.8 | -15 | 12 | -5 | 70*
C=CCn1c(-c2ccccc2)c[nH]c1=S | 1.6 | -14 | 6 | -2 | 53*
SMILES | MT1-MMP txn act | HEK293 NFkB inh | RORA act | Jurkat viability | SF1 activator
CC(=O)c1c(C)[nH]c(C(=O)N2CCN(c3ccc(F)cc3)CC2)c1C | 1.2 | . | . | . | .
CCCn1c(NC(=O)c2ccc(C)cc2)nc2ccccc21 | 1.6 | -2 | 19 | 5 | 32
CC(C)(C)n1ncc2c(=O)n(CC(=O)NCCc3ccccc3)cnc21 | 1.4 | 6 | -1 | 5 | 32
O=C(Nc1nc2c(s1)CCCC2)c1cc2n(n1)C(C(F)(F)F)CC(C1CC1)N2 (stereo not drawn) | 1.7 | -37 | 118* | 8 | 56*
CCOC(=O)C1CCCN(c2ncnc3c2cnn3-c2ccc(Cl)cc2)C1 (stereo not drawn) | 0.7 | -11 | 14 | . | 16
Clc1cc(Cl)c2nc(N3CCOCC3)sc2c1 | 1.5 | -9 | 21 | 5 | 58*
Cc1cc(N)c(NC2=CC(=O)CC(C)(C)C2)cc1C | 1.1 | 9 | 70* | 2 | 9
O=C(Nn1cnc2ccccc2c1=O)c1ccccc1Cl | 1.3 | -21 | 37 | -1 | 65*
Cc1cccc(OCC(=O)Nc2cc(C)ccc2O)c1 | 1.4 | 15 | 0 | 55* | 2
O=C(CCCN1CCOCC1)c1ccc2c(c1)OCCO2 | 1.5 | -18 | 29 | 6 | 56*
CC(SC1CCCC1)C(=O)NC(C)(C#N)C(C)C (stereo not drawn) | 1.1 | -5 | -34 | -1 | 2
COc1cccc(-c2noc(-c3cccnc3)n2)c1 | 1.4 | -28 | 86* | 2 | 22
Cc1occc1C(=O)Nc1cc(C(C)(C)C)on1 | 0.9 | -40 | 64* | 14 | 19
CN(C)CCCNC(CC(=O)Nc1ccc(Cl)cc1)C(=O)O (stereo not drawn) | 1.2 | 13 | 3 | 1 | -14
CC(=O)N(Cc1ccc2c(c1)OCO2)C1CC(=O)N(CCc2ccccc2)C1=O (stereo not drawn) | 1.1 | 21 | 13 | -4 | 10
CCOC(=O)COC(=O)c1ccc(Oc2cc(C)nc(SC)n2)cc1 | 1.2 | . | . | . | .
Cc1ccc(C(=O)Nc2nc(C(C)(C)C)cs2)s1 | 1.7 | . | . | . | .
CCCc1cc(C(=O)NCc2cccs2)no1 | 1.6 | -9 | 37 | -5 | 50*
Nc1nc(NC(=O)c2cccs2)nn1-c1ccccc1 | 1.3 | . | 38 | . | 77*
Cc1cc(C(=O)Nc2sc(C)c(-c3ccc(F)cc3)c2C(N)=O)no1 | 1.6 | -54 | 38 | -1 | 85*
COC(=O)c1c(-c2cccnc2)csc1NC(=O)c1cc(C)on1 | 1.6 | -32 | 57* | -4 | 80*
O=C(Oc1ccc(-c2ccccc2)cc1)N1CCCCC1 | 1.2 | -16 | 86* | -2 | 72*
N#Cc1ccc(C(=O)Nc2ccc(N3CCN(C(=O)c4ccco4)CC3)cc2)c(F)c1 | 0.9 | . | . | . | .
Nc1c(C(=O)NC2CCCC2)sc2nc(-c3cccs3)ccc12 | 1 | 14 | 20 | -1 | 60*
c1ccc(CCc2nc(-c3ccccc3)no2)cc1 | 1.3 | . | . | . | .
SMILES | MT1-MMP txn act | HEK293 NFkB inh | RORA act | Jurkat viability | SF1 activator
Cc1cc(C)cc(-n2c(C)cc(C(=O)CSc3nnnn3C)c2C)c1 | 1.3 | . | . | . | .
O=c1c2ccccc2nc2sc3ccccc3n12 | 1.8 | -15 | 60* | -3 | 57*
c1coc(-c2nnc3sc(-c4cccs4)nn23)c1 | 1.3 | . | 22 | . | 3
CCn1c2ccccc2c2nnc(SCC(=O)NC(C(=O)OC)C(C)C)nc21 (stereo not drawn) | 1.4 | 19 | -19 | 3 | -3
Nc1nc(CSc2ccccn2)nc(Nc2ccccc2)n1 | 1.1 | -38 | 24 | . | 58*
CCOC(=O)C1CCCN(c2ncnc3c2cnn3-c2ccc(OC)cc2)C1 (stereo not drawn) | 1.2 | -21 | 42 | . | 58*
c1ccc(-c2noc(-c3cccnc3)n2)nc1 | 1 | -11 | 20 | 14 | -3

Source: PubChem BioAssay (several laboratories)
